NF-kB expr up: activators of NF-kB expression in neurons, primary screen, cell-based, HTS | human neuronal cells, NF-kB reporter expression; active compounds read high | fold change at 12.5 µM | 190,000 tested, 1.6% active; in the data active = fold change above about 3.3
STAT1 inh: STAT1 signaling inhibitors, primary screen, cell-based, HTS, luciferase reporter | inhibition, % at 5.5 µM | NIH 3T3 STAT1-luciferase reporter, IFN-gamma, luminescence | 200,000 tested, 0.35% active | AID 920, 2007;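 active = inhibition above a set limit, the mean inhibition across all tested compounds plus 3 SD, cut at about 34% in these data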;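 also: 0% = IFN-gamma with DMSO and 100% = IFN-gamma with 300 µM nifuroxazide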
STAT1 act: STAT1 signaling activators, primary screen, cell-based, HTS, luciferase reporter | 200,000 tested, 2.6% active | NIH 3T3 STAT1-luciferase reporter, IFN-gamma, luminescence; 100% = IFN-gamma alone, no compound | activation (% of control), % at 5.5 µM | AID 932, 2007;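 active = activation above the screen-wide mean activation plus 3 SD, cut at about 130% in these data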;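 also: raw ratio to IFN-gamma control signal so 100% means no change and 0% no light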
APP 5'UTR act: activators of APP 5'UTR luciferase reporter, primary screen, SH-SY5Y cells. 190,000 tested, 1% active. activation, % at 2 µM. SH-SY5Y APP 5'UTR luciferase reporter, luminescence; zero percent = DMSO vehicle wells. AID 1276, 2008;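 active = activation above a set limit, based on mean plus 3 SD of controls, cut at about 140% in these data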
STAT3 activator: IL-6 driven STAT3 reporter potentiators, primary screen, U3A cells, luciferase, luminescence, MLSCN library | activation (% of control), % at 5.6 µM | IL-6 STAT3-luciferase reporter; 100% = signal with IL-6 EC80 alone | 190,000 tested, 0.91% active;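 active = activation above the screen-wide mean of compound activation plus 3 SD, cut at about 130% in these data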;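 also: 0% = background luminescence of wells with medium and substrate only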
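Detection: reporter luminescence signal / Assay system: STAT1-lacking human U3A cells, STAT3 luciferase reporter / Incubation: compound pre-incubation 1 h before IL-6, then 6 h stimulation at 37 °C / Control set: IL-6-only high control / Read-out: % activation relative to IL-6 control / Probe or stimulus: Interleukin-6, 33 ng/mL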
STAT3 inh: IL-6 driven STAT3 reporter inhibitors, primary screen, U3A cells, luciferase, luminescence, MLSCN library; IL-6 STAT3-luciferase reporter; host cell line lacks STAT1; inhibition, % at 5.5 µM; 190,000 tested, 0.89% active; AID 862, 2007;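 active = inhibition above the mean inhibition across all screened compounds plus 3 SD, cut at about 44% in these data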;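 also: 0% = DMSO only wells and 100% = 100 µM nifuroxazide control wells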
The depositor's hits bear a star; · = no result given. Most compounds without a hit are left out; they make up all but 5.1% or so of the library.

SMILES	NF-kB expr up	STAT1 inh	STAT1 act	APP 5'UTR act	STAT3 activator	STAT3 inh
COc1ccc(CCNC(=O)c2[nH]c(C)c(C(C)=O)c2C)cc1OC	1.1	1	99	-1	93	11
CC(=O)Nc1ccc(C(=O)OCCC(C)C)cc1	1.4	-32	129*	6	97	6
Oc1csc(Cc2nc(-c3ccc4ccccc4c3)cs2)n1	1.9	-32	129*	29	163*	-65
CC1=Nc2cc(C(=O)NCc3ccco3)ccc2Sc2ccc(C)cc21	3.5*	6	95	-96	134*	-44
O=C(Nc1ccc2nn(-c3ccccc3)nc2c1)c1ccco1	2.3	-34	132*	81	94	9
C=CCOC(=O)c1[nH]c2c(c1C)C(=O)CC(c1ccco1)C2 (stereo not given)	4.7*	5	97	-97	130	-36
COC(=O)c1ccc(/C=N/NC(=O)c2cccc(F)c2)cc1	2.6	-33	130*	98	95	16
Cc1ccc(-c2cc3cccc[n+]3cc2-c2ccc(C)cc2)cc1	0.9	36*	68	-6	50	61*
CSc1ccc(CNc2ccccc2)cc1	1.4	-13	112	13	109	0
Cc1cc(C(=O)COC(=O)C(C)NC(N)=O)c(C)n1Cc1ccco1 (stereo not given)	1.6	-7	106	9	98	2
O=C(NC1CCCCC1)N1CCc2ccccc21	2.4	-32	129*	52	99	5
O=C(NCc1ccco1)Nc1ccc(Br)cc1Cl	1.7	-36	133*	43	82	24
O=S(=O)(c1ccccc1)c1cnc(-c2ccccc2)nc1N1CCCC1	1.6	-51	146*	-13	90	22
Cc1ccc(C)c(-c2nc3cc(N)ccc3o2)c1	1.1	-13	114	-22	90	16
O=C(NCCSc1ccccc1)c1ccccc1	4.7*	-46	142*	171*	102	0
Cc1cc(N2CCCCC2)n2nc(C)c(-c3ccccc3)c2n1	1.4	-9	108	1	99	4
O=C(NCc1ccc(F)cc1)C(=O)NCC1OCCN1S(=O)(=O)c1cccs1 (stereo not given)	1.2	-8	108	-16	102	-2
CC(C)CC(COCc1ccc(C(F)(F)F)cc1)N1CCN(C(=O)c2ccc(C(F)(F)F)cc2)CCC1=O (stereo not given)	3.9*	6	94	20	98	0
CCN(CC)CCNC(=O)c1ccc(Sc2ccc(C)cc2)c(NC(C)=O)c1	1.1	-3	104	5	95	11
CCOC(=O)c1c(NC(=O)COC)sc(C(C)=O)c1C	1.2	2	98	-4	95	8
CC(=O)N1C(C(=O)O)CSC1c1ccc(C)cc1 (stereo not given)	4.2*	·	·	10	·	·
CCn1cc(-c2cc(C(=O)O)c3ccccc3n2)cn1	1.4	23	78	-4	86	22
Clc1ccc(-c2nc3ccncc3[nH]2)cc1	1.3	-45	141*	16	100	-1
COc1ccc(C2=NN(C(=O)CN3CCCCC3)C(c3ccc(C)cc3)C2)cc1 (stereo not given)	0.85	-3	100	9	105	-1
O=C(NCCNCc1ccccn1)c1ccco1	1.2	-1	100	0	99	8
SMILES	NF-kB expr up	STAT1 inh	STAT1 act	APP 5'UTR act	STAT3 activator	STAT3 inh
C(=N\Nc1nc(-c2ccccc2)cs1)/c1ccco1	5.2*	-51	147*	156*	95	4
COc1ccc(NC(=O)C2CCN(S(=O)(=O)c3ccc(Br)s3)CC2)cc1OC	1.4	-2	102	-7	111	-9
O=C1CC(c2cccs2)Sc2nc3ccccc3n21 (stereo not given)	3	-32	129*	117	108	-6
OCCN(/C=N/c1nc(-c2ccc(Br)cc2)cs1)CCO	1.8	-17	116	42	96	11
Cc1ccccc1C(=O)Nc1ccccn1	1	-4	103	-9	98	2
Brc1ccc(Cn2c(-c3ccc(Br)o3)nc3ccccc32)o1	1.2	-11	110	29	101	3
CC(=O)Nc1ccccc1OCC(=O)c1ccc2c(c1)OCO2	1.4	-38	135*	123	105	0
c1ccc(C2=Nc3cccnc3C(c3ccccc3)=NN2)cc1	1.8	-7	105	9	94	8
CC[n+]1c(/C=C2/C=C(C)CC(C)C2)sc2ccccc21 (stereo not given)	0.81	29	71	-9	86	19
COc1ccc(C(=O)NC(=S)Nc2ccc(N3CCOCC3)c(Cl)c2)cc1[N+](=O)[O-]	0.73	2	98	1	95	8
Cc1ccc(CNc2nc3ccccc3s2)s1	4.2*	51*	53	182*	40	75*
Cc1nc2sc(-c3ccccc3)nn2c(=O)c1Br	4.5*	-51	147*	112	91	17
O=C1CC(c2ccc(F)cc2)Sc2ccccc2N1 (stereo not given)	1.1	-9	108	-8	135*	-38
CN(Cc1ccccc1)C(=O)C(C(=O)c1ccc(F)cc1)n1cc(Cl)ccc1=O (stereo not given)	1.5	-12	110	-8	100	1
Cc1ccc(NC(=O)CSc2nc(O)c(Cc3ccccc3)c(=O)n2-c2ccccc2)cc1	1.2	6	95	1	84	22
O=C(Nc1ccc(N2CCCCC2)c(C(=O)O)c1)c1ccco1	1	3	98	7	102	2
Cc1ccc(C(=O)Cn2cnc3ccccc3c2=O)cc1	2.4	-35	133*	90	107	-7
Cc1nnc(NC(=O)CCSc2ccc(Cl)cc2)s1	1.2	-5	101	11	103	1
O=C(c1cc2cc(Br)ccc2o1)N1CCCCC1	2.6	-40	134*	68	90	19
Oc1ccccc1-c1cc(-c2ccco2)[nH]n1	3.9*	-3	102	115	132	-30
CCc1nc(-c2ccc(C)nc2OC)no1	0.95	1	103	-17	100	0
CC(C)NC(=O)CCc1nnc(Cc2cccc(C(F)(F)F)c2)o1	2.5	-46	140*	40	112	-9
O=C(NN=C1CCC(=NNC(=O)c2ccccn2)CC1)c1ccccn1	1.4	-43	138*	171*	106	-5
CC1CC(C)CN(c2cc(N(C)CCO)c([N+](=O)[O-])c3nonc23)C1 (stereo not given)	1.1	5	93	17	97	5
CCN(CC)S(=O)(=O)c1cc(Cl)ccc1OC	1.1	3	98	-9	98	11

Screening results from PubChem.
